In ChEMBL document CHEMBL3414569, “Amino acid modified xanthone derivatives: novel, highly promising membrane-active antimicrobials for multidrug-resistant Gram-positive bacterial infections” (J Med Chem, 2015):
Converted amounts (≈) assume the structure as drawn. The source made the active and inactive calls.

How the values were obtained:
Staphylococcus aureus [1] = experiment: Antimicrobial activity against Staphylococcus aureus DM4001 by broth macrodilution method; assay type: functional
In short: (§1)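 Broth macrodilution MIC in Mueller Hinton broth following CLSI guidelines. Inoculum was prepared by direct colony suspension from an 18−20 h tryptic soy agar plate.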

Staphylococcus aureus [2] = experiment: Antimicrobial activity against methicillin resistant Staphylococcus aureus DM21455 by broth macrodilution method; assay type: functional; in short: as §1
Staphylococcus aureus [3] = experiment: Antimicrobial activity against methicillin resistant Staphylococcus aureus DM09809R by broth macrodilution method; assay type: functional; in short: as §1
Bacillus cereus = experiment: Antimicrobial activity against Bacillus cereus ATCC 11778 by broth macrodilution method; assay type: functional
In short: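 CLSI broth macrodilution in Mueller Hinton broth. Inoculum was made by direct colony suspension from colonies on an 18−20 h tryptic soy agar plate. The value is the MIC.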

[4] = Selectivity index, ratio of HC50 for induction of hemolysis in New Zealand white rabbit RBC to MIC for Staphylococcus aureus DM4001
[5] = Selectivity index, ratio of HC50 for induction of hemolysis in New Zealand white rabbit RBC to MIC for Staphylococcus aureus DM21455
[6] = Selectivity index, ratio of HC50 for induction of hemolysis in New Zealand white rabbit RBC to MIC for Staphylococcus aureus DM09809R
[7] = Selectivity index, ratio of HC50 for induction of hemolysis in New Zealand white rabbit RBC to MIC for Bacillus cereus ATCC 11778
[8] = Induction of hemolysis in New Zealand white rabbit RBC after 1 hr; assay type: cell-based, Oryctolagus cuniculus, Erythrocyte; conditions: for HC50 at 1 h: New Zealand white, red blood cells (RBC)
In short: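 Fresh red blood cells isolated from New Zealand white rabbits. Lysis measured over a compound concentration series; HC50 taken as the concentration lysing 50% of RBCs.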

[9] = Retention time of the compound; assay type: physicochemical
In short: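 Reverse-phase HPLC of 20 μL injections of a 10 μg/mL sample at 1 mL/min. Gradient: 5−55% ACN over 5 min, then 55−95% over 15 min.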

Staphylococcus aureus [10] = experiment: Antimicrobial activity against Staphylococcus aureus ATCC 29213 by broth macrodilution method; assay type: functional; in short: as §1
Staphylococcus aureus [11] = experiment: Antimicrobial activity against Staphylococcus aureus ATCC 29213 at 0.5 times MIC measured after 17 passages by multistep passage drug resistance selection study relative to wild type Staphylococcus aureus ATCC 29213 before passage; assay type: functional
In short: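 Multipassage selection in S. aureus ATCC29213 across an eight-concentration dilution series. Growth was read after 20−22 h. Bacteria growing at 0.5 × MIC were repassaged into a fresh series, 17 passages in total. Resistance was defined as a more than 4-fold rise over the initial MIC.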

Enterococcus [12] = experiment: Antimicrobial activity against vancomycin-sensitive Enterococcus isolates by broth macrodilution method; assay type: functional
Enterococcus [13] = experiment: Antimicrobial activity against vancomycin-resistant Enterococcus isolates by broth macrodilution method; assay type: functional
Streptococcus = experiment: Antimicrobial activity against Streptococcus isolates by broth macrodilution method; assay type: functional
Corynebacterium jeikeium = experiment: Antimicrobial activity against Corynebacterium jeikeium isolates by broth macrodilution method; assay type: functional
Listeria monocytogenes = experiment: Antimicrobial activity against Listeria monocytogenes isolates by broth macrodilution method; assay type: functional
Enterococcus [14] = experiment: Bactericidal activity against vancomycin-resistant Enterococcus isolates assessed as reduction in bacterial count 2048 ug/mL after 2 hrs by cell counting based time assay; assay type: functional, organism-based
In short: (§2)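 Time-kill at 35 °C with colonies taken from an 18−20 h tryptic soy agar plate and suspended in CA-MHB at 10^5−10^6 CFU/mL, then drug added. Aliquots taken at set times were diluted 10-fold serially in D/E neutralization broth, spread on tryptic soy agar, incubated 48−72 h at 35 °C, and colonies counted. Strains: MRSA DM21455, vanA and vanB VRE.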

Enterococcus [15] = experiment: Bactericidal activity against vancomycin-resistant Enterococcus isolates assessed as reduction in bacterial count 2048 ug/mL after 24 hrs by cell counting based time assay; assay type: functional, organism-based; in short: as §2
Staphylococcus aureus [16] = experiment: Bactericidal activity against Staphylococcus aureus DM21455 assessed as reduction in bacterial count 2048 ug/mL after 24 hrs by cell counting based time assay; assay type: functional, organism-based; in short: as §2
Staphylococcus aureus [17] = experiment: Bactericidal activity against Staphylococcus aureus DM21455 assessed as reduction in bacterial count 2048 ug/mL after 2 hrs by cell counting based time assay; assay type: functional, organism-based; in short: as §2
Staphylococcus aureus [18] = experiment: Antimicrobial activity against methicillin resistant Staphylococcus aureus DM21455 in absence of 4% BSA by broth macrodilution method; assay type: functional; in short: as §1
Staphylococcus aureus [19] = experiment: Antimicrobial activity against methicillin resistant Staphylococcus aureus DM21455 in presence of 4% BSA by broth macrodilution method; assay type: functional
In short: (§3)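 MIC by CLSI broth macrodilution in Mueller Hinton broth, with BSA added to the bacterial suspension at a final 4% w/v. Inoculum was made by direct colony suspension from an 18−20 h tryptic soy agar plate.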

Staphylococcus aureus [20] = experiment: Antimicrobial activity against Staphylococcus aureus ATCC 29213 in absence of 4% BSA by broth macrodilution method; assay type: functional; in short: as §1
Staphylococcus aureus [21] = experiment: Antimicrobial activity against Staphylococcus aureus ATCC 29213 in presence of 4% BSA by broth macrodilution method; assay type: functional; in short: as §3

Compound	MIC (Staphylococcus aureus [1])	MIC (Staphylococcus aureus [2])	MIC (Staphylococcus aureus [3])	MIC (Bacillus cereus)	Selectivity Index [4]	Selectivity Index [5]	Selectivity Index [6]	Selectivity Index [7]	HC50 at 1 h [8]	other results
COc1c(O)cc2oc3cc(O)c(CC=C(C)C)c(O)c3c(=O)c2c1CC=C(C)C [MANGOSTIN]	2 µg/mL (≈ 4.87 µM)	2 µg/mL (≈ 4.87 µM)	2 µg/mL (≈ 4.87 µM)	2 µg/mL (≈ 4.87 µM)	5	5	5	5	–	–
CCCCCCCCNCCC[C@@H](C)[C@H]1CC[C@H]2[C@H]3[C@H](OCCCN)C[C@H]4C[C@H](OCCCN)CC[C@]4(C)[C@H]3C[C@H](OCCCN)[C@]12C	0.4 µg/mL (≈ 0.591 µM)	0.4 µg/mL (≈ 0.591 µM)	0.4 µg/mL (≈ 0.591 µM)	0.4 µg/mL (≈ 0.591 µM)	73	73	73	73	–	MHC ([8]; erythrocyte, 1 h): 29 µg/mL
O=c1c2ccc(O)cc2oc2cc(O)cc(O)c12	> 50 µg/mL	–	–	–	–	–	–	–	–	–
CCN(CC)CCCCOc1ccc2c(=O)c3c(O)cc(OCCCCN(CC)CC)cc3oc2c1	> 50 µg/mL	–	–	–	–	–	–	–	–	–
N=C(N)NCCCCC(=O)Nc1cc(C(F)(F)F)cc(NC(=O)c2cc(C(=O)Nc3cc(C(F)(F)F)cc(NC(=O)CCCCNC(=N)N)c3O[C@@H]3CCNC3)ncn2)c1O[C@@H]1CCNC1 [BRILACIDIN]	4 µg/mL (≈ 4.27 µM)	4 µg/mL (≈ 4.27 µM)	4 µg/mL (≈ 4.27 µM)	4 µg/mL (≈ 4.27 µM)	44	44	44	44	175 µg/mL	–
CCOC(=O)[C@H](CCCNC(=N)N)NC(=O)COc1cc2oc3cc(OCC(=O)N[C@@H](CCCNC(=N)N)C(=O)OCC)c(OC)c(CC=C(C)C)c3c(=O)c2c(O)c1CC=C(C)C	6 µg/mL (≈ 6.7 µM)	6 µg/mL (≈ 6.7 µM)	12 µg/mL (≈ 13.4 µM)	12 µg/mL (≈ 13.4 µM)	9	9	5	5	56 µg/mL	Retention_time [9]: 8.38 min
CCn1cc(C(=O)O)c(=O)c2cc(F)c(N3CCNCC3)cc21 [NORFLOXACIN]	–	–	–	–	–	–	–	–	–	MIC (Staphylococcus aureus [10]): 2 µg/mL (≈ 6.26 µM); Ratio (Staphylococcus aureus [11]): 64
COc1c(O)cc2oc3cc(O)c(CCC(C)C)c(O)c3c(=O)c2c1CCC(C)C	50 µg/mL (≈ 121 µM)	–	–	–	–	–	–	–	–	–
COc1c(OCC(=O)N[C@@H](CCCNC(=N)N)C(N)=O)cc2oc3cc(OCC(=O)N[C@@H](CCCNC(=N)N)C(N)=O)c(CC=C(C)C)c(O)c3c(=O)c2c1CC=C(C)C	6 µg/mL (≈ 7.17 µM)	1 µg/mL (≈ 1.19 µM)	6 µg/mL (≈ 7.17 µM)	6 µg/mL (≈ 7.17 µM)	13	128	13	13	128 µg/mL	Retention_time [9]: 7.4 min
CN[C@H](CC(C)C)C(=O)N[C@H]1C(=O)N[C@@H](CC(N)=O)C(=O)N[C@H]2C(=O)N[C@H]3C(=O)N[C@H](C(=O)N[C@H](C(=O)O)c4cc(O)cc(O)c4-c4cc3ccc4O)[C@H](O)c3ccc(c(Cl)c3)Oc3cc2cc(c3O[C@@H]2O[C@H](CO)[C@@H](O)[C@H](O)[C@H]2O[C@H]2C[C@](C)(N)[C@H](O)[C@H](C)O2)Oc2ccc(cc2Cl)[C@H]1O [VANCOMYCIN]	–	–	–	–	–	–	–	–	–	MIC (Enterococcus [12]): 1 µg/mL (≈ 0.69 µM); MIC (Enterococcus [13]): 8 µg/mL (≈ 5.52 µM); MIC (Streptococcus): 0.5 µg/mL (≈ 0.345 µM); MIC (Corynebacterium jeikeium): 0.5 µg/mL (≈ 0.345 µM); MIC (Listeria monocytogenes): 0.5 µg/mL (≈ 0.345 µM); Activity (Enterococcus [14]): inactive; Activity (Enterococcus [15]): inactive; Activity (Staphylococcus aureus [16]): inactive; Activity (Staphylococcus aureus [17]): inactive; MIC (Staphylococcus aureus [18]): 0.78 µg/mL (≈ 0.538 µM); MIC (Staphylococcus aureus [19]): 0.78 µg/mL; MIC (Staphylococcus aureus [20]): 0.78 µg/mL (≈ 0.538 µM); MIC (Staphylococcus aureus [21]): 1.56 µg/mL
